Results from article PMC5987874 (The Journal of General Physiology, 2018).
Numbering of substitutions follows the chain as printed. Where two headings read alike, the source gives them in different places.

Key:
human Hv1 D185A-H193A = target: T1, human Hv1 D185A-H193A (Homo sapiens, UniProt Q96D96, D185A/H193A); test: Whole-cell voltage clamp, Zn^2+ modulation of GAQ gating; format: cell-based
T1 sequence (Q96D96 1-273 D185A/H193A): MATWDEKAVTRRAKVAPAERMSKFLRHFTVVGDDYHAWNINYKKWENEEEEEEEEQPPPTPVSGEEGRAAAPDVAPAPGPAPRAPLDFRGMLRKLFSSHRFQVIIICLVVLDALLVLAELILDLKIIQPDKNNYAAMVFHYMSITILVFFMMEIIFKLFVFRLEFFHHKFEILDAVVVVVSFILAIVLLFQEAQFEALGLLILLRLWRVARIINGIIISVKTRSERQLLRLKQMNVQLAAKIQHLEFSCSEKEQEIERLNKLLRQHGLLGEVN
Procedure, shortened: (§1)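 Whole-cell patch clamp at ~21°C. Pipette and bath (mM): ~80 TMA-MeSO3, 100 Bis-Tris, 8 HCl, pH 6.5, 310–320 mOsm. ZnCl2 was diluted into bath solution and applied by gravity superfusion, at least 2 min per change. Test step voltage was set per construct from its V0.5. G_STEP = end-of-step current/(V−V_REV). Effect = 1 − G_Zn/G_control, fitted to the Hill equation. IC50 and nH are means ± SEM from separate cells. ΔpIC50 was tested by unpaired t test, P<0.05.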

[1] = target: human Hv1 H140A-D185H-H193A-R205H (Homo sapiens, UniProt Q96D96, D185H/H140A/H193A/R205H); test: as above; format: cell-based
Procedure, shortened: as §1

human Hv1 H140A-H193A = target: T2, human Hv1 H140A-H193A (Homo sapiens, UniProt Q96D96, H140A/H193A); details: double mutant; ref Ramsey et al., 2006; cited from earlier work
T2 sequence (Q96D96 1-273 H140A/H193A): T1 sequence (Q96D96 1-273 D185A/H193A) with H140A, A185D

[2] = target: T3, human Hv1 E119A (E^1.58A) (Homo sapiens, UniProt Q96D96, E119A); test: Whole-cell voltage clamp, Zn^2+ modulation of GAQ gating; format: cell-based
T3 sequence (Q96D96 1-273 E119A): T1 sequence (Q96D96 1-273 D185A/H193A) with E119A, A185D, A193H
Procedure, shortened: as §1

human Hv1 D130H-H193A = target: T4, human Hv1 D130H-H193A (Homo sapiens, UniProt Q96D96, D130H/H193A); test: as above; format: cell-based
T4 sequence (Q96D96 1-273 D130H/H193A): T1 sequence (Q96D96 1-273 D185A/H193A) with D130H, A185D
Procedure, shortened: as §1

human Hv1 E119A-H193A = target: T5, human Hv1 E119A-H193A (Homo sapiens, UniProt Q96D96, E119A/H193A); test: as above; format: cell-based
T5 sequence (Q96D96 1-273 E119A/H193A): T1 sequence (Q96D96 1-273 D185A/H193A) with E119A, A185D
Procedure, shortened: as §1

human Hv1 D123H-H193A = target: T6, human Hv1 D123H-H193A (Homo sapiens, UniProt Q96D96, D123H/H193A); test: as above; format: cell-based
T6 sequence (Q96D96 1-273 D123H/H193A): T1 sequence (Q96D96 1-273 D185A/H193A) with D123H, A185D
Procedure, shortened: as §1

[3] = VSTEP 120 mV, calculated as log (IC50)

Sequence of human Hv1 H140A-D185H-H193A-R205H (Q96D96 whole entry H140A/D185H/H193A/R205H): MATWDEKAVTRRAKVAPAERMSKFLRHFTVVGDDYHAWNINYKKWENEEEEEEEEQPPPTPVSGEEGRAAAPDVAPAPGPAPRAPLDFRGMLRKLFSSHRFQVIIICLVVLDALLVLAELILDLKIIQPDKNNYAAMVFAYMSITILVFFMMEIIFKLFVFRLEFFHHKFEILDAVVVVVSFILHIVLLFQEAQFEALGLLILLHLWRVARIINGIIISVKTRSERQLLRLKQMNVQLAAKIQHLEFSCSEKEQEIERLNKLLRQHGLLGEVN

[Cl-].[Cl-].[Zn+2] [Zn^2+, ZnCl2]
nH, fit of the mean data to a Hill function (human Hv1 D185A-H193A; Fig. 4D): 0.7
Hill value (human Hv1 D185A-H193A; VSTEP 140 mV): 0.62
pIC50 (human Hv1 D185A-H193A; VSTEP 140 mV, calculated as log (IC50)): −3.88
IC50 (human Hv1 D185A-H193A; read-out: IC50, fit of the mean data to a Hill function, Fig. 4D): 99.2 µM
Mean ΔpIC50 = (pIC50_1 - pIC50_2) ([1]; H140A-D185H-H193A-R205H vs H140A-D185H-H193A): 0.54
Mean pIC50 ([1]; Table 2 only, calculated as log (IC50)): −3.68
Zn^2+ sensitivity (human Hv1 H140A-H193A): essentially insensitive to submillimolar
Mean ΔpIC50 = (pIC50_1 - pIC50_2) ([2]; E119A vs WT): −0.28
nH, fit of the mean data to a Hill function ([2]; Fig. 3C): 0.8
Hill value ([2]; VSTEP 120 mV): 0.80
pIC50 [2, 3]: 5.16
IC50 ([2]; read-out: IC50, fit of the mean data to a Hill function, Fig. 3C): 6.7 µM
Mean ΔpIC50 = (pIC50_1 - pIC50_2) (human Hv1 D130H-H193A; D130H-H193A vs D130H): −0.16
Mean ΔpIC50 = (pIC50_1 - pIC50_2) (human Hv1 D130H-H193A; D130H-H193A vs H193A): 1.44
nH, fit of the mean data to a Hill function (human Hv1 D130H-H193A; Fig. 4C): 0.6
Hill value (human Hv1 D130H-H193A; VSTEP 120 mV): 0.91
pIC50 (human Hv1 D130H-H193A; [3]): 5.51
IC50 (human Hv1 D130H-H193A; read-out: IC50, fit of the mean data to a Hill function, Fig. 4C): 5.6 µM
Mean ΔpIC50 = (pIC50_1 - pIC50_2) (human Hv1 E119A-H193A; E119A-H193A vs E119A): −1.60
Mean ΔpIC50 = (pIC50_1 - pIC50_2) (human Hv1 E119A-H193A; E119A-H193A vs H193A): −0.5
nH, fit of the mean data to a Hill function (human Hv1 E119A-H193A; Fig. 4A): 0.8
Hill value (human Hv1 E119A-H193A; VSTEP 100 mV): 0.78
pIC50 (human Hv1 E119A-H193A; VSTEP 100 mV, calculated as log (IC50)): −3.56
IC50 (human Hv1 E119A-H193A; read-out: IC50, fit of the mean data to a Hill function, Fig. 4A): 274 µM
Mean ΔpIC50 = (pIC50_1 - pIC50_2) (human Hv1 D123H-H193A; D123H-H193A vs H193A): 0.47
nH, fit of the mean data to a Hill function (human Hv1 D123H-H193A; Fig. 4B): 0.9
Hill value (human Hv1 D123H-H193A; VSTEP 80 mV): 1.06
pIC50 (human Hv1 D123H-H193A; VSTEP 80 mV, calculated as log (IC50)): −4.54
IC50 (human Hv1 D123H-H193A; read-out: IC50, fit of the mean data to a Hill function, Fig. 4B): 28.6 µM
IC50 (human Hv1 D123H-H193A; read-out: Mean IC50 @ VSTEP, VSTEP 80 mV, pH 6.5, mean of fits in separate cells): 36 µM
